Measured values reported in ChEMBL document CHEMBL4257540, “Structure-based virtual screening and ADME/T-based prediction analysis for the discovery of novel antifungal CYP51 inhibitors” (Medchemcomm, 2018).
Converted amounts (≈) assume the structure as drawn.

Assays:
Candida tropicalis = assay: Antifungal activity against Candida tropicalis ATCC 1369 by broth microdilution method; assay type: functional
Procedure, shortened: (§1)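 MIC per NCCLS broth microdilution. Fungi incubated at 35 °C and growth checked daily. Fluconazole served as positive control.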

[1] = target: T1, Lanosterol 14-alpha demethylase (Candida albicans (strain SC5314 / ATCC MYA-2876) (Yeast), UniProt P10613); assay: Inhibition of CYP51 in Candida albicans SC5314 assessed as lanosterol content at 8 ug/ml after 16 hrs by GC/MS analysis (reference value: 3.9%); parameters: scale not given: the % may be the effect or the level left; conditions: candida albicans sc5314, 16 h
T1 sequence (P10613 whole entry): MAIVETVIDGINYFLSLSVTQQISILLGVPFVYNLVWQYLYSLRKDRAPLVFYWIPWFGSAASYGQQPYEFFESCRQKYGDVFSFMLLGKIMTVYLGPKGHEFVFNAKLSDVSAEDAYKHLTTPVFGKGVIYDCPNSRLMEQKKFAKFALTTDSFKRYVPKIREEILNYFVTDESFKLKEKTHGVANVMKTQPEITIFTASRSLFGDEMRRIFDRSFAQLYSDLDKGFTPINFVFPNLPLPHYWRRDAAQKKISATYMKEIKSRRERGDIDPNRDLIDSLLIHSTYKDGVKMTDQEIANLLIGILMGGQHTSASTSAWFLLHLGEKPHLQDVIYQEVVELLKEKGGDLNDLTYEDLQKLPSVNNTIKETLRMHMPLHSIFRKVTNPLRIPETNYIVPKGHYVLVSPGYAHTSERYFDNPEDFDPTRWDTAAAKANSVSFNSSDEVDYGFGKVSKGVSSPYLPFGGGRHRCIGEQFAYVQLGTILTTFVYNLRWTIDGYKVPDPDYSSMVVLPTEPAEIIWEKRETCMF

Candida albicans [2] = assay: Antifungal activity against Candida albicans ATCC 10231 by broth microdilution method; assay type: functional
Procedure, shortened: (§2)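 Broth microdilution MIC per NCCLS guidelines; strains from a Chinese medical fungus preservation centre and Shenyang Pharmaceutical University. Cultures kept at 35 °C with daily growth observation.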

Nakaseomyces glabratus = assay: Antifungal activity against Candida glabrata ATCC 0001 by broth microdilution method; assay type: functional; procedure, shortened: as §1
[3] = target: T1, Lanosterol 14-alpha demethylase; assay: Inhibition of CYP51 in Candida albicans SC5314 assessed as obtusifoliol content at 8 ug/ml after 16 hrs by GC/MS analysis relative to control; parameters: scale not given: the % may be the effect or the level left; conditions: candida albicans sc5314, 16 h
Candida albicans [4] = assay: Antifungal activity against fluconazole-resistant Candida albicans 100 by broth microdilution method; assay type: functional; procedure, shortened: as §2
[5] = target: T1, Lanosterol 14-alpha demethylase; assay: Inhibition of CYP51 in Candida albicans SC5314 assessed as ergosterol content at 8 ug/ml after 16 hrs by GC/MS analysis (reference value: 90.3%); parameters: scale not given: the % may be the effect or the level left; conditions: candida albicans sc5314, 16 h
Aspergillus fumigatus = assay: Antifungal activity against Aspergillus fumigatus KM8001 by broth microdilution method; assay type: functional; procedure, shortened: as §1
[6] = target: T1, Lanosterol 14-alpha demethylase; assay: Inhibition of CYP51 in Candida albicans SC5314 assessed as eburicol content at 8 ug/ml after 16 hrs by GC/MS analysis relative to control; parameters: scale not given: the % may be the effect or the level left; conditions: candida albicans sc5314, 16 h
Candida albicans [7] = assay: Antifungal activity against fluconazole-resistant Candida albicans 103 by broth microdilution method; assay type: functional; procedure, shortened: as §2
[8] = target: T1, Lanosterol 14-alpha demethylase; assay: Inhibition of CYP51 in Candida albicans SC5314 assessed as unidentified sterol content at 8 ug/ml after 16 hrs by GC/MS analysis (reference value: 5.8%); parameters: scale not given: the % may be the effect or the level left; conditions: candida albicans sc5314, 16 h
Pichia kudriavzevii = assay: Antifungal activity against Candida krusei ATCC 6258 by broth microdilution method; assay type: functional; procedure, shortened: as §1

Row | Compound | MIC (Candida tropicalis) [µg/mL] | Activity [1] [%] | MIC (Candida albicans [2]) [µg/mL] | MIC (Nakaseomyces glabratus) [µg/mL] | Activity [3] [%] | MIC (Candida albicans [4]) [µg/mL] | Activity [5] [%] | MIC (Aspergillus fumigatus) [µg/mL] | Activity [6] [%] | MIC (Candida albicans [7]) [µg/mL] | Activity [8] [%] | MIC (Pichia kudriavzevii) [µg/mL]
1 | Nc1c(/C=N/NC(=O)c2ccncc2)ccc2c1C(=O)c1ccccc1C2=O | 2 (≈ 5.4 µM) | 20.3 | 8 (≈ 21.6 µM) | 8 (≈ 21.6 µM) | 7.4 | 8 (≈ 21.6 µM) | 4.6 | 16 (≈ 43.2 µM) | 63.4 | 16 (≈ 43.2 µM) | 4.3 | 4 (≈ 10.8 µM)
2 | O=C(NCCc1ccncc1)c1cnc2c(F)cccc2c1O | 16 (≈ 51.4 µM) | 23.1 | 8 (≈ 25.7 µM) | 4 (≈ 12.8 µM) | 8.2 | 8 (≈ 25.7 µM) | 9.1 | 16 (≈ 51.4 µM) | 54.7 | 16 (≈ 51.4 µM) | 4.9 | 8 (≈ 25.7 µM)
3 | OC(Cn1cncn1)(Cn1cncn1)c1ccc(F)cc1F [FLUCONAZOLE] | 2 (≈ 6.53 µM) | 19.9 | 4 (≈ 13.1 µM) | 2 (≈ 6.53 µM) | 6.3 | > 64 | 2.5 | 32 (≈ 104 µM) | 67.2 | > 64 | 4.1 | 2 (≈ 6.53 µM)
4 | COc1cccc(NC(=S)N(CCN(C)C)[C@@H](C)c2ccncc2)c1 | 4 (≈ 11.2 µM) | 22.4 | 4 (≈ 11.2 µM) | 2 (≈ 5.58 µM) | 7.1 | 8 (≈ 22.3 µM) | 5.8 | 8 (≈ 22.3 µM) | 59 | 4 (≈ 11.2 µM) | 5.7 | 4 (≈ 11.2 µM)
